NF-kB expr up = compounds increasing NF-kB expression in human neuronal cells; fold change at 12.5 µM; AID 1239; 1.6% of 190,000 active; NF-kB reporter expression; active compounds read high; in the data active = fold change above about 3.3
APP 5'UTR act = activates APP 5'UTR luciferase reporter. SH-SY5Y APP 5'UTR luciferase reporter, luminescence; zero percent = DMSO vehicle wells. activation, % at 2 µM. 1% of 190,000 active;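 active = activation above a set limit, based on mean plus 3 SD of controls, cut at about 140% in these data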
STAT1 act = STAT1 signaling activation. NIH 3T3 STAT1-luciferase reporter, IFN-gamma, luminescence; 100% = IFN-gamma alone, no compound. activation (% of control), % at 5.5 µM. 2.6% of 200,000 active. AID 932;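 active = activation above the screen-wide mean activation plus 3 SD, cut at about 130% in these data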
FLuc inh counter = counter-screen for luciferase assay inhibitors: firefly luciferase inhibition; ATPLite firefly luciferase biochemical luminescence, 10 min; inhibition, % at 10 µM; 1.5% of 200,000 active;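 active = inhibition above about 50% when tested at 10 µM, limit read from the data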
Target sequence (P08659 whole entry, looked up): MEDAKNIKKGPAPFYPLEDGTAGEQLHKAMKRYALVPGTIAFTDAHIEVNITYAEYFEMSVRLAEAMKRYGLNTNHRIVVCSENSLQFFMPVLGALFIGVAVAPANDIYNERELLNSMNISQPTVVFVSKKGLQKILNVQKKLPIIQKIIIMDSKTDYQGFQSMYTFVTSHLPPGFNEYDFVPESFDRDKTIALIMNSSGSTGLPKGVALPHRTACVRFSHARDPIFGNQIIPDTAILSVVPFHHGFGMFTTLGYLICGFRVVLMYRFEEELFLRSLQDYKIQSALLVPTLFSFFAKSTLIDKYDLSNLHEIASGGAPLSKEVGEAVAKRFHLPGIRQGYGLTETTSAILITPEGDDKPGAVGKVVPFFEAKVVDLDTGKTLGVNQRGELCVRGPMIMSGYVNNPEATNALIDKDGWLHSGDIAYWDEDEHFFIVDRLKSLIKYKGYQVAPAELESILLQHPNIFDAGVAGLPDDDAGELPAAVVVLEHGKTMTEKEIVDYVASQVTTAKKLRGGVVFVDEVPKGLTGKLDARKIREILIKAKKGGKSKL
Pf gametocyte = P. falciparum stage V gametocyte viability inhibition; 0.065% of 150,000 active; inhibition, % at 10.9 µM; AID 743093; P. falciparum stage V gametocytes, ATP luminescence, 24 h;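 active = inhibition above the mean plus 3 SD of compounds within the control limits, set per campaign, cut at about 38% in these data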
FLuc stim CS = firefly luciferase counter-screen for stimulation assays | P08659 | ATPlite luciferase biochemical, luminescence, 10 min; 0 = ATP-free wells, 1 = DMSO control | activation factor at 10 µM | 200,000 tested, under 10 active | AID 1027;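 active = luciferase activation factor, scaled between plate controls, of at least 2 with compound at 10 µM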
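Assay system – cell-free luciferase reagent · Medium – PBS-based ATP solution · Dosing – test compounds dosed from 2 mM stocks in 100% DMSO · Timing – 10 min, room temperature · Technique – light output (luminescence) · Measure – luminescence gain marking luciferase activators · Controls – No-ATP low control, compound-free enzyme-plus-ATP high control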
Each line names hits and unclear results; the compound was inactive in the other large screens. An excerpt weighted towards active compounds, which were near 3.5% of everything screened.

CN(C)c1ccc(/C=N/N=C2/NC(=O)/C(=C/c3ccc([N+](=O)[O-])cc3)S2)cc1	FLuc inh counter 89 (no result: Pf gametocyte)
CCn1nnnc1SCC(=O)c1ccc(NC(C)=O)cc1	none (no result: Pf gametocyte)
O=c1c(=NNc2ccccc2Cl)c(=O)c2ccccc12	APP 5'UTR act 153.8, FLuc inh counter 80.1 (no result: Pf gametocyte)
Cc1cccc(NC(=O)CSc2nnc(-c3ccccc3C)o2)c1	NF-kB expr up 4.7, APP 5'UTR act 151
COC(=O)c1ccc(OCC(=O)c2ccc(O)cc2O)cc1	FLuc inh counter 65
COc1ccc2c(C(=O)CN3CCN(c4ccccc4)CC3)c[nH]c2c1	none
Cc1ccc(NC(=O)c2ccc3nc[nH]c3c2)c(O)c1	FLuc inh counter 50.2
Cc1nc(-c2ccccc2)sc1-c1ccnn1C	NF-kB expr up 6.4, APP 5'UTR act 141, STAT1 act 141, FLuc inh counter 57
COc1ccccc1/C=N/OC(=O)c1ccc(C)cc1	FLuc inh counter 71.2 (no result: Pf gametocyte)
Cc1ccc2occ(/C=C/C(=O)c3ccccc3O)c(=O)c2c1	none
Cn1c(O)c(N=NC(=O)CNC(=O)c2ccco2)c2ccccc21	none
Cc1cccc(OCc2nc(-c3nonc3N)no2)c1C	STAT1 act 139.3
Clc1ccc(CN=C2Nc3ccccc3CS2)cc1	NF-kB expr up 4.8
CCn1c(-c2ccc(N)cc2)nc2ccccc21	none (no result: Pf gametocyte)
CCOC(=O)c1cc(C)n(-c2ccccc2)c1C	none (no result: NF-kB expr up, APP 5'UTR act, STAT1 act, FLuc inh counter, FLuc stim CS)
COc1ccccc1NC(=O)COc1ccc(Br)cc1CO	none
Cc1csc(NC(=O)c2cn3ccccc3n2)n1	FLuc inh counter 94
CCCCN(C)C(=S)Nc1ccsc1C(=O)OC	none
O=S(=O)(c1cccs1)N1CCN(c2ccc(O)cc2)CC1	none (no result: NF-kB expr up, APP 5'UTR act, STAT1 act, FLuc inh counter, FLuc stim CS)
COc1ccc(Cn2c(CCC(=O)O)nc3cccnc32)cc1	none (no result: Pf gametocyte)
CC(C)Cc1nc(SCC(=O)Nc2ccc(S(N)(=O)=O)cc2)n[nH]1	none
CC(/C=C/c1ccco1)=N\NC(=O)c1cc(Cl)ccc1O	none
Clc1ccsc1-c1csc(-c2cccnc2)n1	STAT1 act 128.9
Cc1cc(C=C2C(=O)c3ccccc3C2=O)c(C)n1-c1ccc(C(=O)O)cc1	none
O=C1[C@@H]2CSCN2C(=O)CN1Cc1ccc(F)cc1	none (no result: NF-kB expr up, APP 5'UTR act, STAT1 act, FLuc inh counter, FLuc stim CS)
COc1cccc(C(=O)Nc2nnc(-c3cccs3)o2)c1	none (no result: Pf gametocyte)
COc1cc(C2Nc3ccccc3C(=O)N2c2ccc3c(c2)OCCO3)ccc1OCC(C)C (stereo unspecified)	STAT1 act 132 (no result: Pf gametocyte)
CCOc1ccccc1NC(=O)Cn1nnc(C(=O)NCc2ccco2)c1N	NF-kB expr up 3.68
CC(C)(C)c1ccc(/C=C/C(=O)NC2=NCCS2)cc1	APP 5'UTR act 184
Cc1cc(C(=O)N/N=C2\CC(=O)c3ccccc32)c(C)n1-c1ccccc1	STAT1 act 137.4, FLuc inh counter 60.1
O=C1/C(=C\c2ccccc2)CCc2c1[nH]c1ccccc21	NF-kB expr up 4.7, APP 5'UTR act 162, STAT1 act 141
CCCCOC(=O)Nc1ccc(C(N)=O)cc1	none
Cc1cc(/C=c2/sc3nc4ccccc4n3c2=O)c(C)n1-c1ccccn1	FLuc inh counter 90
O=C(CSc1ncn(-c2ccccc2)n1)c1cccs1	NF-kB expr up 3.51, STAT1 act 129.1 (no result: Pf gametocyte)
COc1cc(NC(=O)c2ccccc2Cl)ccc1NC(=O)c1ccco1	STAT1 act 146 (no result: Pf gametocyte)
c1ccc(CSc2ncn(-c3ccccc3)n2)cc1	NF-kB expr up 4.31, STAT1 act 144.0 (no result: Pf gametocyte)
Cc1nc2ccc(NC(=S)NCCCO)cc2nc1C	none
c1cc(CNC23CC4CC(CC(C4)C2)C3)ccn1	none
O=C(Nc1nc2cc3c(cc2s1)OCCO3)c1ccc(N2C(=O)CCC2=O)cc1	none (no result: NF-kB expr up, APP 5'UTR act, STAT1 act, FLuc inh counter, FLuc stim CS)
COc1ccc(NC(=O)/C=C/c2ccccc2)cn1	STAT1 act 141.4
Cc1cccc(/C(N)=N/OC(=O)c2ccc3c(c2)OCO3)c1	NF-kB expr up 4.28, APP 5'UTR act 192.1, STAT1 act 144.7, FLuc inh counter 97.0 (no result: Pf gametocyte)
Cc1ccc(-c2cc(C(=O)NCc3ccccn3)c3ccccc3n2)cc1C	FLuc inh counter 52.2 (no result: Pf gametocyte)
CCOC(=O)C1C(c2ccc(O)c(O)c2)NC(=S)NC1(O)C(F)(F)F (stereo unspecified)	none (no result: Pf gametocyte)
Cc1cc(C(=O)CSCc2nnc3n(CCC(C)C)c(=O)c4ccccc4n23)c(C)n1C	none (no result: NF-kB expr up, FLuc inh counter, Pf gametocyte, FLuc stim CS)
CC12CN3CC(C)(CN(C1)C3c1ccc(Br)cc1)C2 (stereo unspecified)	none (no result: Pf gametocyte)
CN1CCN(C2CCN(c3cccc(Cl)c3)CC2)CC1CCO (stereo unspecified)	none (no result: NF-kB expr up, APP 5'UTR act, STAT1 act, FLuc inh counter, FLuc stim CS)
Cc1cccc(-c2nc3cc([N+](=O)[O-])ccc3o2)c1	NF-kB expr up 3.49
Cc1cc(N)n2ncc(-c3ccccc3)c2n1	STAT1 act 150
O=C(N/N=C/c1cccnc1)c1ccc2c(c1)OCCO2	FLuc inh counter 91 (no result: Pf gametocyte)
O=C(COC(=O)Cn1cnc2ccccc21)Nc1cc2c(cc1Cl)C(=O)c1ccccc1C2=O	STAT1 act 135.6
O=C(Nc1nnc(/C=C/c2ccccc2)s1)c1ccco1	none (no result: NF-kB expr up, APP 5'UTR act, STAT1 act, FLuc inh counter, FLuc stim CS)
Nc1ccccc1Nc1cc(-c2ccccc2)nn1-c1ccccc1	none
CCNC(=S)NNC(=O)c1cc(-c2cccc(OC)c2)nc2ccccc12	FLuc inh counter 83 (no result: Pf gametocyte)
CCOC(=O)c1ccc2nc3c(cc2c1)CCS3	STAT1 act 135
CC1=C([N+](=O)[O-])C(c2cccc(Br)c2)C2=C(N1)c1ccccc1C2=O (stereo unspecified)	NF-kB expr up 4.47
CCCOc1ccc(/C=N/NC(=S)Nc2ccccc2[N+](=O)[O-])c(O)c1	none
Cc1cccc(NC(=O)c2cc3ccccc3o2)c1	NF-kB expr up 6.7, APP 5'UTR act 178, STAT1 act 136, FLuc inh counter 66 (no result: Pf gametocyte)
COc1ccccc1N1CCN(C2=Nc3cccc4cccc2c34)CC1	FLuc inh counter 78
O=C(CCCCCN1C(=O)c2ccccc2C1=O)Nc1ccc2c(c1)OCCO2	none (no result: Pf gametocyte)
NS(=O)(=O)c1ccc(NC(=S)NC(=O)c2ccc3c(c2)OCO3)cc1	none
Cc1ccc(N=C2NC(=O)/C(=C\c3ccsc3)S2)c(C)c1	NF-kB expr up 4.42
COc1ccc(OC)c(Nc2nc(=O)c3cccnc3s2)c1	none (no result: Pf gametocyte)
O=C1c2cccc3c(N4CCCCC4)ccc(c23)C(=O)N1c1cccc(O)c1	STAT1 act 130
CNC(=S)N1N=C(c2ccc(C)cc2)CC1c1ccc(Br)cc1 (stereo unspecified)	NF-kB expr up 3.4
CCCCc1ccc(/C=C2\C(=O)c3ccccc3C(O)=C2C(=O)OCC)cc1	none (no result: Pf gametocyte)
O=C(Nc1cccc(O)c1)c1noc2c1CCc1ccccc1-2	NF-kB expr up 6.11, APP 5'UTR act 195.0, FLuc inh counter 87.2 (no result: Pf gametocyte)
CCN(CCCNC(=O)CCc1nc(-c2ccc(OC)cc2)no1)c1cccc(C)c1	none
CCCn1c(C)cc(C(=O)CSc2nnc3n(CCC)c(=O)c4ccccc4n23)c1C	none (no result: NF-kB expr up, APP 5'UTR act, STAT1 act, Pf gametocyte)
COc1cccc(C(=O)O/N=C(\C)c2cnccn2)c1	FLuc inh counter 65.2

Screens (PubChem)
